Measured values published in ChEMBL document CHEMBL1135734, “Side-chain lactam-bridge conformational constraints differentiate the activities of salmon and human calcitonins and reveal a new design concept for potent calcitonin analogues” (J Med Chem, 2002).

Tests used:
[1] = biological target: T1, Calcitonin receptor (Rattus norvegicus) (UniProt P32214); assay: Affinity for calcitonin receptor of rat brain relative to [125I]-salmon calcitonin
T1 sequence (whole entry): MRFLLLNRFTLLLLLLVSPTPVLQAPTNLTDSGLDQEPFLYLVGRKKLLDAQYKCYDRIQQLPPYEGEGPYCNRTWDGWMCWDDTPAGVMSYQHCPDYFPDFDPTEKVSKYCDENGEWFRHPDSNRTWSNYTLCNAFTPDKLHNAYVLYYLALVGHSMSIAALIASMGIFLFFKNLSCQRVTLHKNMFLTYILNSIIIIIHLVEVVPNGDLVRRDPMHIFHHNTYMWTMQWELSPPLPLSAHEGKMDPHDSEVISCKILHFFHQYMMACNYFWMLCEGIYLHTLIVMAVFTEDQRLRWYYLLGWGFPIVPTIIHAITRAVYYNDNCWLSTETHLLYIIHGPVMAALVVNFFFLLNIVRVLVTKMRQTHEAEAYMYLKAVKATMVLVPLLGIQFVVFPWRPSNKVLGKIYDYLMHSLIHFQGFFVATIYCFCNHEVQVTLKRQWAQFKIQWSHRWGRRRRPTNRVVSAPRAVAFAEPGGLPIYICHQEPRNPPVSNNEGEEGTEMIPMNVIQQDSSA
How it was run: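 Male Sprague–Dawley rat (250–350 g) brain membranes (~0.63 mg protein/tube) were shaken on ice for 30 min with 10 pM final [125I-Tyr22]sCT and competitor in 50 mM Tris-HCl pH 7.4 with 34 μM bacitracin. Tubes were centrifuged and the pellets washed, SDS-solubilized and scintillation counted. Nonspecific binding was taken with 1 μM sCT. IC50 came from probit analysis, and relative affinity set sCT = 100%.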

[2] = biological target: T2, Calcitonin receptor (Homo sapiens) (UniProt P30988)
T2 sequence (whole entry): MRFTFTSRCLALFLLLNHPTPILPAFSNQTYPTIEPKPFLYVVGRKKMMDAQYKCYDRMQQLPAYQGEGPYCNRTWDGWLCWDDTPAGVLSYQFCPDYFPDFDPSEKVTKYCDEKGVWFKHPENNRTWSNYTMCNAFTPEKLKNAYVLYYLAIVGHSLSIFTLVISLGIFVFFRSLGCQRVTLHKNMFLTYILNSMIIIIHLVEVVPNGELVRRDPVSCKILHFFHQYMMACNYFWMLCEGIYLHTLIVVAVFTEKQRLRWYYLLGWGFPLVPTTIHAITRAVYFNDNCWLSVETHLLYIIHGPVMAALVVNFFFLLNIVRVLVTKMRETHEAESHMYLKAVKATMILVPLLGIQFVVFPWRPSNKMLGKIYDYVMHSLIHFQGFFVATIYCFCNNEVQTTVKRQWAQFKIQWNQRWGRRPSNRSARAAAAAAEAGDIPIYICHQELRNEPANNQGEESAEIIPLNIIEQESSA

SMILES | Relative affinity [1] | ED50 [2] [nM]
CC[C@H](C)[C@H](NC(=O)[C@H](C)NC(=O)[C@@H](NC(=O)[C@H](CCC(N)=O)NC(=O)[C@H]1CCCN1C(=O)[C@H](Cc1ccccc1)NC(=O)[C@@H](N[C@@H](Cc1c[nH]cn1)C(=O)N1CCC[C@H]1C(=O)[C@H](CCCCN)NC(=O)[C@H](CC(N)=O)NC(=O)[C@H](Cc1ccccc1)NC(=O)[C@H](CC(=O)O)NC(=O)[C@H](CCC(N)=O)NC(=O)[C@@H](NC(=O)[C@H](Cc1ccc(O)cc1)NC(=O)[C@@H](NC(=O)CNC(=O)[C@H](CC(C)C)NC(=O)[C@H](CCSC)NC(=O)[C@H](CS)NC(=O)[C@@H](NC(=O)[C@H](CO)NC(=O)[C@H](CC(C)C)NC(=O)[C@H](CC(N)=O)NC(=O)CNC(=O)[C@@H](N)CS)[C@@H](C)O)[C@@H](C)O)[C@@H](C)O)[C@@H](C)O)[C@@H](C)O)C(=O)NCC(=O)N[C@H](C(=O)NCC(=O)N[C@@H](C)C(=O)N1CCC[C@@H]1C(N)=O)C(C)C | < 0.0075 | 22
CC[C@H](C)[C@H](NC(=O)[C@H](C)NC(=O)[C@@H](NC(=O)[C@H](CCC(N)=O)NC(=O)[C@@H]1CCCN1C(=O)[C@H](Cc1ccccc1)NC(=O)[C@@H](N[C@@H](Cc1c[nH]cn1)C(=O)N[C@@H](Cc1ccccc1)C(=O)[C@@H]1CCCN1C(=O)[C@H](CC(N)=O)NC(=O)[C@H](Cc1ccccc1)NC(=O)[C@H](CC(=O)O)NC(=O)[C@H](CCC(N)=O)NC(=O)[C@@H](NC(=O)[C@H](Cc1ccc(O)cc1)NC(=O)[C@@H](NC(=O)CNC(=O)[C@H](CC(C)C)NC(=O)[C@H](CCSC)NC(=O)[C@H](CS)NC(=O)[C@@H](NC(=O)[C@H](CO)NC(=O)[C@H](CC(C)C)NC(=O)[C@H](CC(N)=O)NC(=O)CNC(=O)[C@@H](N)CS)[C@@H](C)O)[C@@H](C)O)[C@@H](C)O)[C@@H](C)O)[C@H](C)O)C(=O)NCC(=O)N[C@H](C(=O)NCC(=O)N[C@@H](C)C(=O)N1CCC[C@H]1C(N)=O)C(C)C | 0.02 | 99
CC(C)C[C@H](NC(=O)[C@H](CCCCN)NC(=O)CNC(=O)[C@H](CC(C)C)NC(=O)[C@@H](NC(=O)[C@H](CS)NC(=O)[C@@H](NC(=O)[C@H](CO)NC(=O)[C@H](CC(C)C)NC(=O)[C@H](CC(N)=O)NC(=O)[C@H](CO)NC(=O)[C@@H](N)CS)[C@@H](C)O)C(C)C)C(=O)N[C@@H](CO)C(=O)N[C@@H](CCC(N)=O)C(=O)N[C@@H](CCC(=O)O)C(=O)N[C@@H](CC(C)C)C(=O)N[C@@H](Cc1c[nH]cn1)C(=O)N[C@@H](CCCCN)C(=O)N[C@@H](CC(C)C)C(=O)N[C@@H](CCC(N)=O)C(=O)N[C@H](C(=O)N[C@@H](Cc1ccc(O)cc1)C(=O)N1CCC[C@@H]1C(=O)N[C@@H](CCCN=C(N)N)C(=O)N[C@H](C(=O)N[C@@H](CC(N)=O)C(=O)N[C@H](C(=O)NCC(=O)N[C@@H](CO)C(=O)NCC(=O)N[C@H](C(=O)N1CCC[C@@H]1C(N)=O)[C@@H](C)O)[C@@H](C)O)[C@@H](C)O)[C@@H](C)O | 100 | 0.115
